Test results from ChEMBL document CHEMBL2417386, “Novel conjugated quinoline-indoles compromise Plasmodium falciparum mitochondrial function and show promising antimalarial activity” (J Med Chem, 2013).
pIC50: −log10 of the molar value.

Experiments:
[1] = Selectivity index, ratio of IC50 for HEK293 cells to IC50 for Plasmodium falciparum 3D7 after 72 hrs; assay type: toxicity, cell-based; settings: human, read-out: Ratio IC50
How it was run: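 Parasite (3D7) viability assay and HEK293 viability assay, each with a 72 h exposure. Index taken as the ratio of the IC50 values, HEK293 over 3D7.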

Plasmodium falciparum [2] = experiment: Antimalarial activity against Plasmodium falciparum K1 infected in RBC assessed as growth inhibition after 48 hrs by SYBR Green-I fluorescence assay; assay type: functional, organism-based; settings: K1, 48 h
How it was run: (§1)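 Parasite-infected red cells exposed to compound for 48 h; growth read by SYBR Green-I fluorescence; IC50 derived. Where a ± is given, it is the standard deviation of three individual experiments.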

Plasmodium falciparum [3] = experiment: Antimalarial activity against Plasmodium falciparum 3D7 infected in RBC assessed as growth inhibition after 48 hrs by SYBR Green-I fluorescence assay; assay type: functional, organism-based; settings: 3D7, 48 h; how it was run: as §1
[4] = Inhibition of beta-hematin formation after 24 hrs by spectrophotometric analysis in presence of nonidet P40; assay type: functional
Plasmodium falciparum [5] = experiment: Ratio of IC50 for trophozoite stage of Plasmodium falciparum 3D7 infected in RBC after 5 hrs in presence of 5 uM ALLN to IC50 for trophozoite stage of Plasmodium falciparum 3D7 infected in RBC after 5 hrs in absence of ALLN; assay type: functional
How it was run: (§2)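 Trophozoite-stage parasites pulsed 5 h with compound, with or without ALLN (0.2 or 5 μM). Drug and ALLN then removed; culture continued a further 43 h before survival was assessed. Antagonism expressed as the ratio of IC50 with ALLN to IC50 without ALLN.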

Plasmodium falciparum [6] = experiment: Ratio of IC50 for trophozoite stage of Plasmodium falciparum 3D7 infected in RBC after 5 hrs in presence of 0.2 uM ALLN to IC50 for trophozoite stage of Plasmodium falciparum 3D7 infected in RBC after 5 hrs in absence of ALLN; assay type: functional; how it was run: as §2
Plasmodium falciparum [7] = experiment: Antimalarial activity against trophozoite stage of Plasmodium falciparum 3D7 infected in RBC assessed as growth inhibition after 5 hrs by SYBR Green-I fluorescence assay; assay type: functional, organism-based; settings: 3D7, 5 h
How it was run: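 Trophozoite-stage parasites pulsed with compound for 5 h. Drug then washed out and parasites cultured a further 43 h before survival was assessed.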

Plasmodium falciparum [8] = experiment: Resistant index, ratio of IC50 for Plasmodium falciparum K1 to IC50 for Plasmodium falciparum 3D7; assay type: functional
How it was run: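 Ratio of K1 to 3D7 IC50 values. Each IC50 comes from a 48 h drug exposure of the P. falciparum strain, with growth read by SYBR Green-I fluorescence. Where spread is given, it is the standard deviation of three individual experiments.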

Plasmodium falciparum [9] = experiment: Ratio of IC50 for trophozoite stage of Plasmodium falciparum 3D7 infected in RBC after 5 hrs to IC50 for Plasmodium falciparum 3D7 infected in RBC after 48 hrs; assay type: functional
Plasmodium falciparum [10] = experiment: Antimalarial activity against mid to late trophozoite stage of Plasmodium falciparum 3D7 infected in RBC assessed as nonviable parasite at 15 uM after 0.5 hrs by SYTO 61 staining-based flow cytometric analysis relative to untreated control; assay type: functional
Plasmodium falciparum [11] = experiment: Gametocytocidal activity against synchronous stage 4 to 5 of transgenic Plasmodium falciparum NF54 gametocyte harboring pfs16 promoter assessed as parasite viability after 72 hrs by MitoTracker Red CMXRos-based assay; assay type: functional, organism-based; settings: NF54, 72 h
Plasmodium falciparum [12] = experiment: Gametocytocidal activity against synchronous stage 1 to 3 of transgenic Plasmodium falciparum NF54 gametocyte harboring pfs16 promoter assessed as parasite viability after 72 hrs by luciferase reporter gene assay; assay type: functional, organism-based; settings: NF54, 72 h
Plasmodium falciparum [13] = experiment: Gametocytocidal activity against asexual stage of transgenic Plasmodium falciparum NF54 gametocyte harboring pfs16 promoter assessed as parasite viability after 72 hrs by luciferase reporter gene assay; assay type: functional, organism-based; settings: NF54, 72 h
Plasmodium falciparum [14] = experiment: Antimalarial activity against mid to late trophozoite stage of Plasmodium falciparum 3D7 infected in RBC assessed as abnormal mitochondria at 0.6 uM after 0.5 hrs by MitoTracker Red CMXRos-based fluorescence microscopic analysis relative to untreated control; assay type: functional
Plasmodium falciparum [15] = experiment: Antimalarial activity against mid to late trophozoite stage of Plasmodium falciparum 3D7 infected in RBC assessed as abnormal mitochondria at 3 uM after 0.5 hrs by MitoTracker Red CMXRos-based fluorescence microscopic analysis relative to untreated control; assay type: functional
Plasmodium falciparum [16] = experiment: Antimalarial activity against mid to late trophozoite stage of Plasmodium falciparum 3D7 infected in RBC assessed as abnormal mitochondria at 15 uM after 0.5 hrs by MitoTracker Red CMXRos-based fluorescence microscopic analysis relative to untreated control; assay type: functional
Plasmodium falciparum [17] = experiment: Antimalarial activity against mid to late trophozoite stage of Plasmodium falciparum 3D7 infected in RBC assessed as nonviable parasite at 0.6 uM after 0.5 hrs by SYTO 61 staining-based flow cytometric analysis relative to untreated control; assay type: functional
Plasmodium falciparum [18] = experiment: Antimalarial activity against mid to late trophozoite stage of Plasmodium falciparum 3D7 infected in RBC assessed as nonviable parasite at 3 uM after 0.5 hrs by SYTO 61 staining-based flow cytometric analysis relative to untreated control; assay type: functional
Plasmodium falciparum [19] = experiment: Antimalarial activity against mid to late trophozoite stage of Plasmodium falciparum 3D7 infected in RBC assessed as nonviable parasite at 5 uM after 0.5 hrs by SYTO 61 staining-based flow cytometric analysis relative to untreated control; assay type: functional
Plasmodium falciparum [20] = experiment: Antimalarial activity against mid to late trophozoite stage of Plasmodium falciparum 3D7 infected in RBC assessed as abnormal mitochondria at 5 uM after 0.5 hrs by MitoTracker Red CMXRos-based fluorescence microscopic analysis relative to untreated control; assay type: functional
Plasmodium falciparum [21] = experiment: Antimalarial activity against mid to late trophozoite stage of Plasmodium falciparum 3D7 infected in RBC assessed as abnormal mitochondria at 0.56 uM after 0.5 hrs by MitoTracker Red CMXRos-based fluorescence microscopic analysis relative to untreated control; assay type: functional
Plasmodium falciparum [22] = experiment: Antimalarial activity against mid to late trophozoite stage of Plasmodium falciparum 3D7 infected in RBC assessed as abnormal mitochondria at 1.7 uM after 0.5 hrs by MitoTracker Red CMXRos-based fluorescence microscopic analysis relative to untreated control; assay type: functional
Plasmodium falciparum [23] = experiment: Antimalarial activity against mid to late trophozoite stage of Plasmodium falciparum 3D7 infected in RBC assessed as nonviable parasite at 0.56 uM after 0.5 hrs by SYTO 61 staining-based flow cytometric analysis relative to untreated control; assay type: functional
Plasmodium falciparum [24] = experiment: Antimalarial activity against mid to late trophozoite stage of Plasmodium falciparum 3D7 infected in RBC assessed as nonviable parasite at 1.7 uM after 0.5 hrs by SYTO 61 staining-based flow cytometric analysis relative to untreated control; assay type: functional

SMILES	selectivity ratio at 72 h [1]	pIC50 (Plasmodium falciparum [2])	pIC50 (Plasmodium falciparum [3])	pIC50 [4]	Ratio IC50 (Plasmodium falciparum [5])	Ratio IC50 (Plasmodium falciparum [6])	pIC50 (Plasmodium falciparum [7])	Ratio IC50 (Plasmodium falciparum [8])	Ratio IC50 (Plasmodium falciparum [9])	other results
CNc1cc(/C=C/c2c(C)[nH]c3ccccc23)[n+](C)c2ccccc12	16	5.80	5.85							
C[n+]1c(/C=C/c2c[nH]c3ccccc23)cc(N)c2ccc(Cl)cc21	2	6.72	6.40	3.52						
CCN(CC)CCCC(C)Nc1cc(/C=C/c2c[nH]c3ccccc23)nc2ccccc12 (stereo unspecified)	87	6.48	7.00	2.96	2.6	1.6	6.77	3	1.7	
C[n+]1c(/C=C/c2c[nH]c3ccccc23)cc(N)c2ccccc21.[I-]	35	6.92	6.70	2.85	3	1.5	6.00	0.6	5	Activity (Plasmodium falciparum [10]): 81%; pIC50 (Plasmodium falciparum [11]): 5.40; pIC50 (Plasmodium falciparum [12]): 6.52; pIC50 (Plasmodium falciparum [13]): 7.00; Activity (Plasmodium falciparum [14]): 18%; Activity (Plasmodium falciparum [15]): 91%; Activity (Plasmodium falciparum [16]): 100%; Activity (Plasmodium falciparum [17]): 8%; Activity (Plasmodium falciparum [18]): 73%
C[n+]1c(/C=C/c2c[nH]c3ncccc23)cc(N)c2ccccc21.[I-]	4	6.60	6.40					0.3		
Cc1[nH]c2ccccc2c1/C=C/c1cc(N)c2ccccc2[n+]1C.[I-]	18	6.64	6.77	3.66	1.7	1	6.14	1.3	4.3	Activity (Plasmodium falciparum [19]): 66%; Activity (Plasmodium falciparum [10]): 86%; pIC50 (Plasmodium falciparum [11]): 5.72; pIC50 (Plasmodium falciparum [12]): 6.46; Activity (Plasmodium falciparum [20]): 97%; Activity (Plasmodium falciparum [21]): 43%; Activity (Plasmodium falciparum [22]): 86%; Activity (Plasmodium falciparum [16]): 99%; Activity (Plasmodium falciparum [23]): 18%; Activity (Plasmodium falciparum [24]): 42%
C[n+]1c(/C=C/c2n[nH]c3ccccc23)cc(N)c2ccccc21.[I-]	107	6.64	6.15	2.82				0.3		
Nc1cc(/C=C/c2n[nH]c3ccccc23)nc2ccccc12	164	6.40	6.85					2		
